# Measured values taken from ChEMBL document CHEMBL4177578, “Synthesis, pharmacological activities and molecular docking studies of pyrazolyltriazoles as anti-bacterial and anti-inflammatory agents” (Bioorg Med Chem, 2017).
# Calls of active or inactive are those of the source. The rule behind the calls is not given here.
# What was measured:
# U-937 [1] = assay: Anti-inflammatory activity in human U937 cells assessed as inhibition of LPS-induced TNFalpha production at 10 uM pre-incubated for 1 hr before LPS stimulation for 24 hrs by ELISA method; assay type: functional
# How it was run: (§1)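 Human U937 cells grown in RPMI1640 with 10% FBS at 37 °C, 5% CO2. Differentiated with PMA 30 ng/ml for 24 h. Test compounds added for 1 h, then LPS 1 µg/ml for 24 h. TNF-α and IL-6 in supernatant measured by ELISA. Three independent experiments.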
# Micrococcus luteus [2] = assay: Antimicrobial activity against Micrococcus luteus at 1 mg/ml incubated for 20 to 30 mins followed by incubation for 24 hrs at 37 degC by agar plate method; assay type: functional; settings: read-out: DIZ
# How it was run: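 Agar well diffusion on nutrient agar. Plates swabbed with 60 µL inoculum; 8 mm wells loaded with 100 µL of compound at 1.0 mg/mL. Held 20–30 min at 4 °C for diffusion, then 24 h at 37 °C. Inhibition zone diameter read in mm. Triplicate.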
# Salmonella typhi [3] = assay: Antimicrobial activity against Salmonella typhi at 1 mg/ml incubated for 20 to 30 mins followed by incubation for 24 hrs at 37 degC by agar plate method; assay type: functional, Salmonella enterica subsp. enterica serovar Typhi; settings: Salmonella enterica; read-out: DIZ
# How it was run: (§2)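 Agar well diffusion on nutrient agar. Plates swabbed with 60 µL inoculum, 8 mm wells loaded with 100 µL sample at 1.0 mg/mL, streptomycin standard and control in separate wells. Plates held 20–30 min at 4 °C for diffusion, then 24 h at 37 °C. Zone diameter read in mm; triplicate.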
# Salmonella paratyphi [4] = assay: Antimicrobial activity against Salmonella paratyphi at 1 mg/ml incubated for 20 to 30 mins followed by incubation for 24 hrs at 37 degC by agar plate method; assay type: functional, Salmonella enterica subsp. enterica serovar Paratyphi A; settings: Salmonella enterica; read-out: DIZ; how it was run: as §2
# Micrococcus luteus [5] = assay: Antimicrobial activity against Micrococcus luteus incubated for 12 to 16 hrs by tube dilution method; assay type: functional
# How it was run: (§3)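 Tube dilution, serial from 500 to 1.9 µg/mL, plus drug-free control tube. Each tube inoculated with 1 mL culture at OD 0.2, incubated 37 °C for 12–16 h. MIC is the lowest concentration with no growth by turbidity. MBC is found by plating each tube on nutrient agar: the lowest concentration at which all cells are killed.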
# Micrococcus luteus [6] = assay: Antimicrobial activity against Micrococcus luteus incubated for 12 to 16 hrs followed by plating in nutrient agar by tube dilution method; assay type: functional; how it was run: as §3
# Salmonella typhi [7] = assay: Antimicrobial activity against Salmonella typhi incubated for 12 to 16 hrs by tube dilution method; assay type: functional, Salmonella enterica subsp. enterica serovar Typhi; settings: Salmonella enterica
# How it was run: (§4)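 Broth tube dilution, two-fold serial dilutions from 500 to 1.9 µg/mL plus a drug-free control tube. Each tube inoculated with 1 mL culture at OD 0.2 (~McFarland standard), 37 °C for 12-16 h. Turbidity compared with the control tube. MIC is the lowest concentration giving complete growth inhibition.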
# Salmonella typhi [8] = assay: Antimicrobial activity against Salmonella typhi incubated for 12 to 16 hrs followed by plating in nutrient agar by tube dilution method; assay type: functional, Salmonella enterica subsp. enterica serovar Typhi; settings: Salmonella enterica
# How it was run: (§5)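 After 12-16 h at 37 °C in tube dilution (500 to 1.9 µg/mL; 1 mL inoculum at OD 0.2), the culture from each tube was plated on nutrient agar. MBC is the concentration at which cells are completely killed.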
# Salmonella paratyphi [9] = assay: Antimicrobial activity against Salmonella paratyphi incubated for 12 to 16 hrs by tube dilution method; assay type: functional, Salmonella enterica subsp. enterica serovar Paratyphi A; settings: Salmonella enterica; how it was run: as §4
# Salmonella paratyphi [10] = assay: Antimicrobial activity against Salmonella paratyphi incubated for 12 to 16 hrs followed by plating in nutrient agar by tube dilution method; assay type: functional, Salmonella enterica subsp. enterica serovar Paratyphi A; settings: Salmonella enterica; how it was run: as §5
# [11] = Anti-inflammatory activity at 50 ug/ml using bovine serum albumin and egg albumin proteins incubated at 37 degC for 20 mins and then heated to 95 degC for 20 mins by UV-visible Spectrophotometry based protein denaturation method; assay type: functional
# How it was run: (§6)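 Albumin (bovine serum or egg) at 1% in 50 mM sodium phosphate buffer pH 6.4. Mixture is 0.1 ml test sample (1 mg/ml) plus 0.2 ml albumin, made to 5 ml with buffer. Held 37 °C for 20 min, then 95 °C for 20 min. Cooled to room temperature, turbidity read at 660 nm. % inhibition = (Abs control − Abs sample)/Abs control × 100. Triplicate, averaged.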
# [12] = Anti-inflammatory activity at 100 ug/ml using bovine serum albumin and egg albumin proteins incubated at 37 degC for 20 mins and then heated to 95 degC for 20 mins by UV-visible Spectrophotometry based protein denaturation method; assay type: functional; how it was run: as §6
# [13] = Anti-inflammatory activity using bovine serum albumin and egg albumin proteins incubated at 37 degC for 20 mins and then heated to 95 degC for 20 mins by UV-visible Spectrophotometry based protein denaturation method; assay type: functional; how it was run: as §6
# U-937 [14] = assay: Anti-inflammatory activity in human U937 cells assessed as inhibition of LPS-induced TNFalpha production pre-incubated for 1 hr before LPS stimulation for 24 hrs by ELISA method; assay type: functional, cell-based; how it was run: as §1
# U-937 [15] = assay: Anti-inflammatory activity in human U937 cells assessed as inhibition of LPS-induced IL6 production at 10 uM pre-incubated for 1 hr before LPS stimulation for 24 hrs by ELISA method; assay type: functional; how it was run: as §1
# U-937 [16] = assay: Anti-inflammatory activity in human U937 cells assessed as inhibition of LPS-induced IL6 production pre-incubated for 1 hr before LPS stimulation for 24 hrs by ELISA method; assay type: functional, cell-based; how it was run: as §1
# Mus musculus [17] = assay: Anti-inflammatory activity in Balb/c mouse assessed as reduction in LPS-induced serum TNFalpha production at 100 mg/kg, ig dosed for 3 consecutive days before LPS challenge and measured 6 hrs post LPS injection by ELISA method; assay type: functional, organism-based
# How it was run: (§7)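 Male Balb/c mice (20–25 g), 8 per group. Test compound at 100 mg/kg suspended in 2% gum acacia (10 ml/kg), given orally (intragastric) for 3 consecutive days. On day 3, LPS (10 mg/kg) given ip 1 h after the oral dose. Serum taken from retro-orbital blood 6 h after LPS; TNF-α and IL-6 measured by ELISA. Mean ± S.E.M.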
# Mus musculus [18] = assay: Anti-inflammatory activity in Balb/c mouse assessed as reduction in LPS-induced serum IL6 production at 100 mg/kg, ig dosed for 3 consecutive days before LPS challenge and measured 6 hrs post LPS injection by ELISA method; assay type: functional, organism-based; how it was run: as §7
SMILES,inhibition at 10 µM (U-937 [1]) [%],zone of inhibition at 1000 µg/mL (Micrococcus luteus [2]) [mm],zone of inhibition at 1000 µg/mL (Salmonella typhi [3]) [mm],zone of inhibition at 1000 µg/mL (Salmonella paratyphi [4]) [mm],MIC (Micrococcus luteus [5]) [µg/mL],MBC (Micrococcus luteus [6]) [µg/mL],MIC (Salmonella typhi [7]) [µg/mL],MBC (Salmonella typhi [8]) [µg/mL],MIC (Salmonella paratyphi [9]) [µg/mL],MBC (Salmonella paratyphi [10]) [µg/mL],inhibition [11] [%],inhibition [12] [%],IC50 [13] [µg/mL],IC50 (U-937 [14]) [µM],inhibition at 10 µM (U-937 [15]) [%],IC50 (U-937 [16]) [µM],inhibition (Mus musculus [17]),inhibition (Mus musculus [18])
COc1ccc(-c2nn(-c3ccccc3)cc2Cn2cc(CO)nn2)cc1,40.9,26,16,19,125,125,62.5,125,62.5,62.5,69,86.2,58,17.2,46.7,9.5,–,–
Cc1ccc(-c2nn(-c3ccccc3)cc2CO)cc1,0.74,16.5,19,14,–,–,–,–,–,–,60.3,81.9,61.05,–,20.9,–,–,–
OCc1cn(Cc2cn(-c3ccccc3)nc2-c2ccccc2)nn1,15.7,–,–,12.5,–,–,–,–,–,–,10.3,38.8,128.89,35.7,53,8.12,–,–
OCc1cn(-c2ccc(Cl)cc2)nc1-c1ccccc1,2.61,26.5,21.5,18,3.9,7.81,62.5,125,31.2,62.5,76.7,92.2,54.21,–,21.6,–,–,–
OCc1cn(Cc2cn(-c3ccc(Cl)cc3)nc2-c2ccccc2)nn1,12.7,11.5,19.5,16.5,–,–,–,–,–,–,55.2,78.5,63.74,–,38.8,–,–,–
OCc1cn(-c2ccccc2)nc1-c1ccccc1,1.44,–,11.5,14,–,–,–,–,–,–,75.9,87.9,56.86,–,19.6,–,–,–
OCc1cn(Cc2cn(-c3ccccc3)nc2-c2ccc(Cl)cc2)nn1,19.2,–,–,15,–,–,–,–,–,–,49.1,73.3,68.24,30.9,76.9,6.23,–,–
COc1ccc(C2CNC(=O)C2)cc1OC1CCCC1 (configuration not stated) [ROLIPRAM],59.1,–,–,–,–,–,–,–,–,–,–,–,–,1.12,53.5,1.17,–,–
OCc1cn(-c2ccccc2)nc1-c1ccc(Cl)cc1Cl,4.92,–,13.5,11.5,–,–,–,–,–,–,60.3,80.2,62.37,–,18.3,–,–,–
COc1ccc(-c2nn(-c3ccccc3)cc2CO)cc1,22.9,–,–,11.5,–,–,–,–,–,–,15.5,47.4,105.45,35.5,68.5,8.24,–,–
Cc1ccc(-n2cc(Cn3cc(CO)nn3)c(-c3ccccc3)n2)cc1C,41.7,–,15.5,–,–,–,–,–,–,–,46.5,77.6,64.44,17.4,87,7.72,Active,inactive
Cc1ccc(-n2cc(Cn3cc(CO)nn3)c(-c3ccccc3)n2)cc1,31.2,–,19,11.5,–,–,–,–,–,–,66.4,83.6,59.79,21.4,50.4,8.7,–,–
